From PubChem
An excerpt weighted towards active compounds, which were near 1.3% of everything screened.
S100A4 inh HTS – inhibitors of human S100A4 binding to myosin IIA peptide; P26447; S100A4/TAMRA-MyoIIA peptide fluorescence polarization; inhibition, % at 10.7 µM; hit rate 0.14% among 360,000; AID 652163;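 active means mean inhibition of at least 70% across replicates, with every replicate also reaching that level; inconclusive means mean inhibition reaches 70% but some replicates fall short; inactive means mean inhibition below 70%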
Target sequence (P26447 whole entry, looked up): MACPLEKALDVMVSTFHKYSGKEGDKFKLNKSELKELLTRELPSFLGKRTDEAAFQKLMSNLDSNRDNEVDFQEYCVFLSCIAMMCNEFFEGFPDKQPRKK
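assay system = human S100A4 monomer with TAMRA-labelled myosin IIA peptide | also added = labelled myosin peptide probe, 5 nM | incubation = 5 min between mix addition and reading | control set = DMSO and TFP controls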
AF4-AF9 inh – MLL-AF4/AF9 protein interaction inhibition. AlphaScreen, biotin-AF4 peptide binding to FLAG-AF9. inhibition, % at 10 µM. hit rate 0.47% among 350,000. AID 651704;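 active means every replicate reaching a set inhibition limit, whatever the replicate mean, cut at about 25% in these data; inconclusive means mean inhibition reaches that limit but some replicates miss it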;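 further: 0% = plate neutral control median and 100% = total signal loss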
Target sequence (P42568 whole entry, looked up): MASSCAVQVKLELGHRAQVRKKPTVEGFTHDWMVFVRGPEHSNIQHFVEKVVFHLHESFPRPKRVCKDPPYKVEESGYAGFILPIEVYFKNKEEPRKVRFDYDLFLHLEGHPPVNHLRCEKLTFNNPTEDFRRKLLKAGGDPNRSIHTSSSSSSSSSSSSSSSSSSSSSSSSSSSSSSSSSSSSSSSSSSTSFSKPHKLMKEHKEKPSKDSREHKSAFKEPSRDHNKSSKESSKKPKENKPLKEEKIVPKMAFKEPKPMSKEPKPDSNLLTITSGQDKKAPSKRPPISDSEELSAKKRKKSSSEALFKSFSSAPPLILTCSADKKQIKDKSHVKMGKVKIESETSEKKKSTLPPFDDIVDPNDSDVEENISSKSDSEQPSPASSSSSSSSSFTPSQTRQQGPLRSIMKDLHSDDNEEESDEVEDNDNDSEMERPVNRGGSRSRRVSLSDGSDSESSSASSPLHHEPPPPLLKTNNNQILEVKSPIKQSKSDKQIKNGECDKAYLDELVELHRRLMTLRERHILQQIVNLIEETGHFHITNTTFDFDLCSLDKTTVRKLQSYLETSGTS
Xi reactivation – reactivates the inactive X chromosome in mouse fibroblasts; XiGFP mouse fibroblasts, % GFP-positive cells imaging, 3 d; cells co-treated with 5-aza-dC sensitizer; scaled so ellipticine positive control = 100%; activation, % at 7.58 µM; hit rate 0.055% among 360,000; AID 743238;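 active means mean normalized replicate activation at least 10% and every replicate at or above 10%; inconclusive means only one of the two criteria met; inactive means mean below 10% and not all replicates reach 10%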;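 further: 0% = median of on-plate neutral control wells and 100% = ellipticine 6 µM median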
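Material: SV40-immortalized XiGFP fibroblast cells, line 68-5-11 | Buffer or medium: DMEM containing 5-aza-dC | Dosing: One concentration, pinned | Times: 3 d treatment, 15 min room-temperature fixation | Controls: Ellipticine 6 µM positive control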
RAD54 branch – blocks human RAD54 Holliday junction branch migration | Q92698 | FAM/BHQ fluorescence | inhibition, % at 10.4 µM | hit rate 0.14% among 360,000;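 active means mean normalized replicate activity at least 40 and at least half of replicates scoring 40 or more; inconclusive means only one of the two criteria met; inactive means mean below 40 and under half of replicates reaching 40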;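 further: 0% = median of neutral control wells and 100% = median of positive control wells; inhibitors cause a drop in the FAM fluorescence signal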
Casp6 inh – blocks human caspase-6 cleavage activity | P55212 | purified caspase-6, Z-VEID-R110 cleavage fluorescence | inhibition, % at 12.5 µM | hit rate 0.53% among 350,000 | AID 686996;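 active means mean inhibition across replicates at least about 35%, with every replicate also reaching that limit, limit read from the data; inconclusive means only one of the two criteria met; inactive means neither criterion met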;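 further: 0% = median of neutral control wells and 100% = no fluorescence left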
RAD52 inh – blocks human RAD52 DNA annealing; inhibition, % at 18.7 µM; recombinant RAD52 DNA annealing, FRET fluorescence; hit rate 0.46% among 360,000; P43351; AID 651710;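 active means every replicate showing at least 50% inhibition; inconclusive means mean inhibition at least 50% but not in every replicate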
DNA binding – binds DNA, flagging false Rad54 inhibitor hits. shares compounds with RAD54 branch. Acridine orange-DNA displacement, fluorescence polarization, 20 min. AC50, µM (highest dose often 35 µM), for inactives: top-dose activity change, negative = DNA binding. hit rate 8% among 460;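 active means signal drop giving an AC50 within twice the top valid tested concentration of each sample, actives reach about 35 µM in these data; inactive means activity opposite to expected, plus the rest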;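 further: polarization loss reports compound binding to salmon sperm DNA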
Starred values were filed as active, the others as inactive; ? = inconclusive; . = no result given.

SMILES	S100A4 inh HTS	AF4-AF9 inh	Xi reactivation	RAD54 branch	Casp6 inh	RAD52 inh	others
O=C(CSc1ccsc1[N+](=O)[O-])Nc1cc(F)ccc1F	2.3	-0.7	0.0	.	35.9*	-23.9
O=C(CCl)N1N=C(c2ccco2)CC1c1ccco1 (stereo not given)	-20.5	-1.0	0.1	-14.3	60.1*	-68.2
CC1NC(=O)NC1CCCCC(=O)O (stereo not given)	.	.	.	1.6	.	.
O=C(N/C=C/c1ccco1)NCc1ccccc1	-1.7	-1.8	0.0	.	41.6*	-49.8
COc1ccccc1NC(=O)N1CC[C@@H]2[C@H]1c1cc(C#Cc3ccc(F)cc3)ccc1N(C)[C@@H]2CO	-10.9	-2.8	0.1	5.7	-1.6	70.1*
Cc1cccn2c(=O)c3cc(C(=O)NCCc4ccccc4)c(=N)n(CCCn4ccnc4)c3nc12	.	.	.	51.8*	.	.	DNA binding=-3.6%
C[C@@H]1CN([C@H](C)CO)C(=O)c2cc(-c3ccncc3)cnc2O[C@H]1CN(C)Cc1cccnc1	-2.6	-4.9	-0.9	0.2	-3.7	-0.7
O=C(/C=C/c1cccs1)N1CCCCC1	-0.3	-0.7	0.3	-1.4	-0.3	-13.1
CCCC(=O)N1CCC2(CC1)CN[C@@H](CO)c1c2c2ccc(OC)cc2n1C	.	.	0.1	.	.	.
CSc1nc(SCC(N)=O)c2c3c(sc2n1)CN(C)CC3	.	.	.	58.6*	.	.	DNA binding=3.4%
CN1C(=O)c2cc(NC(=O)c3cncs3)ccc2OC[C@H]2O[C@@H](CC(=O)NCC3CC3)CC[C@@H]21	.	.	0.3	.	.	.
COc1cc2[nH]c(Cl)c([N+](=O)[O-])c2cc1OC	-3.8	-4.5	0.1	1.8	48.6*	-10.2
COc1ccc(-[n+]2c(C)cc(/C=C3\Sc4ccccc4N3C)cc2C)cc1	0.8	8.5	178.6*	.	-7.0	-257.7
Cc1cc(Nc2ccc3c(c2)OCCO3)c2ccccc2n1	1.0	4.5	0.0	.	2.4	3.6
COc1ccc(CN2C[C@H](O)COC[C@@H]3O[C@@H](CC(=O)NCCN4CCCC4)CC[C@H]32)cc1	.	.	0.0	-1.0	.	.
CCNC(=O)c1cc2c(=O)n3cccc(C)c3nc2n(CCc2ccccc2)c1=N	.	.	.	50.3*	.	.	DNA binding=0.0%
C[C@@H]1CCCCO[C@H](CN(C)CC2CC2)[C@H](C)CN([C@@H](C)CO)C(=O)c2cc(NS(=O)(=O)c3cccs3)ccc2O1	-62.0	-9.2	0.3	.	2.3	24.2
COc1ccc2c3c([nH]c2c1)[C@@H](CO)N(C)CC31CN(C(=O)c2cccnc2)C1	.	.	0.7	.	.	.
COCCOC(=O)c1c(C)n(C)c2ccc(OC(=O)c3c(OC)cccc3OC)cc12	-1.2	-4.6	0.0	-5.4	-2.6	-2.2
Cc1cccn2c(=O)c3cc(C(=O)NCc4ccccc4)c(=N)n(CCCN4CCOCC4)c3nc12	-22.9	5.8	0.0	61.1*	-3.9	32.4	DNA binding=-15.4%
CN1CCc2[nH]c3ccc(C(=O)NN)cc3c2C1	.	.	.	66.9*	.	.	DNA binding=2.5%
CCn1ccc(C(=O)NC2C(=O)N3C(C(=O)O)=C(C)CSC23)n1 (stereo not given)	.	.	.	4.4	.	.
COc1cc(NC(=O)c2cccnc2Sc2ccc(C)c(C)c2)cc(OC)c1OC	.	.	0.2	?	.	.	DNA binding=-2.5%
Cc1ccc(NC(=O)c2sc(N)nc2-c2ccc([N+](=O)[O-])cc2)cc1C	-0.2	2.1	0.0	15.6	1.2	-4.0
COC(=O)[C@@H]1[C@@H](CO)[C@@H]2Cn3c(cccc3=O)[C@@H]2N1CC1CCOCC1	87.6*	-4.6	0.0	-7.2	73.8*	-320.0
SMILES	S100A4 inh HTS	AF4-AF9 inh	Xi reactivation	RAD54 branch	Casp6 inh	RAD52 inh	others
CCC(=O)N1[C@H](C(=O)NC2CCCCC2)[C@@H](CO)[C@@H]2Cn3c(cccc3=O)[C@@H]21	0.6	-0.6	0.2	0.7	1.8	-8.7
O=C(c1cccc([N+](=O)[O-])c1)N1CCc2ccccc21	-2.8	-1.2	0.1	6.8	0.2	-2.1
O=C(NC1CCCC1)N1CCCCN2[C@@H](CO)[C@@H](c3ccc(-c4cccnc4)cc3)[C@@H]2C1	97.7*	-2.2	0.0	13.2	-0.2	10.1
CNC(=O)C[C@H]1CC[C@@H]2[C@H](COc3ccc(NC(=O)c4ccc(OC)cc4)cc3C(=O)N2C)O1	0.8	0.0	0.0	-1.8	5.5	7.6
O=C(NCCc1ccccc1)[C@H]1[C@H](CO)[C@H]2Cn3c(cccc3=O)[C@H]2N1Cc1ccccc1	0.1	0.8	0.1	-10.6	0.0	-4.6
C[C@H](CO)N1C[C@H](C)[C@@H](CN(C)C(=O)Nc2ccc3c(c2)OCO3)Oc2ccc(NS(C)(=O)=O)cc2CC1=O	1.2	-6.1	0.2	3.1	-0.6	1.5
CCC(=O)N(C)C[C@@H]1Oc2cc(-c3ccccc3OC)ccc2S(=O)(=O)N([C@H](C)CO)C[C@@H]1C	4.2	0.2	-2.0	6.1	-3.0	-8.1
COc1ccc(C#Cc2ccc([C@@H]3[C@@H](CO)N4CCCCN(C)C[C@H]34)cc2)cc1	7.7	1.8	0.0	1.8	2.4	43.5
Cc1ccccc1OCCNc1cc(N2CC(C)NC(C)C2)ccc1[N+](=O)[O-] (stereo not given)	0.5	38.0*	0.0	12.6	0.8	39.9
C(=C/c1nccc2c1[nH]c1ccccc12)/c1ccc2c(c1)OCO2	-16.2	-13.8	2.0	58.5*	2.8	-74.4	DNA binding=-9.0%
COc1ccc2c(c1)c1ncn(CCN3CCCCC3)c(=O)c1n2C	.	.	.	52.0*	.	.	DNA binding=14.8%
Cc1ccccc1C1c2[nH]c3ccccc3c2CCN1Cc1cccn1-c1ncccn1 (stereo not given)	-9.3	20.6	?	-6.6	1.4	-21.0
COCC(=O)N1C[C@H](C)[C@H](OC)CN(C)C(=O)c2ccc(NS(C)(=O)=O)cc2OC[C@@H]1C	0.5	-2.9	0.2	10.3	.	4.6
Cc1c(-c2cc(Br)ccc2O)nc2cc3c(cc2c1C)OCO3	2.3	2.7	0.0	?	-1.2	-20.8	DNA binding=-23.5%
Cc1ccc(Sc2ccc(S(=O)(=O)Nc3ccc(CC(=O)O)cc3)cc2)cc1C	-6.1	0.7	0.2	4.0	41.1*	-31.7
Cc1ccc2nc(C)cc(Nc3ccc4c(c3)OCCO4)c2c1	.	.	.	59.8*	.	.	DNA binding=-9.1%
COc1ccc(N2CCC(CNC(=S)Nc3c(C)cc(C)cc3C)C2)cc1 (stereo not given)	-1.3	23.3	0.4	.	-2.0	34.5
